The structures appear in SMILES notation. Numbered stars: 1 amine (or outer) side, 2 acyl side, 3 side chain; on linkers, the order of the positions; unused ones are H or OH. Square brackets hold non-standard residues; d marks the D form. Peptide text beside a SMILES is read from it. * marks the point of attachment. Hydrocinnamoyl = O=C(CCc1ccccc1)*; Butanoyl(2-Et) = CCC(CC)C(=O)*; Tle = CC(C)(C)[C@H](N)C(=O)O; Pip = O=C(O)[C@@H]1CCCCN1; NH(3-pentyl) = CCC(CC)N*; Pyrrolidide = C1CCN(*)C1; CO = O=C([*:1])[*:2]; X2 = CCC(CC)CC(=O)*; X3 = CCC(CC)OC(=O)*; X1 = CCCC(CCC)N*; NHiPr = CC(C)N*

The target in the assay is T1, Ribonucleoside-diphosphate reductase large subunit (Herpes simplex virus (type 1 / strain 17), UniProt P08543).
T1 sequence (P08543 whole entry): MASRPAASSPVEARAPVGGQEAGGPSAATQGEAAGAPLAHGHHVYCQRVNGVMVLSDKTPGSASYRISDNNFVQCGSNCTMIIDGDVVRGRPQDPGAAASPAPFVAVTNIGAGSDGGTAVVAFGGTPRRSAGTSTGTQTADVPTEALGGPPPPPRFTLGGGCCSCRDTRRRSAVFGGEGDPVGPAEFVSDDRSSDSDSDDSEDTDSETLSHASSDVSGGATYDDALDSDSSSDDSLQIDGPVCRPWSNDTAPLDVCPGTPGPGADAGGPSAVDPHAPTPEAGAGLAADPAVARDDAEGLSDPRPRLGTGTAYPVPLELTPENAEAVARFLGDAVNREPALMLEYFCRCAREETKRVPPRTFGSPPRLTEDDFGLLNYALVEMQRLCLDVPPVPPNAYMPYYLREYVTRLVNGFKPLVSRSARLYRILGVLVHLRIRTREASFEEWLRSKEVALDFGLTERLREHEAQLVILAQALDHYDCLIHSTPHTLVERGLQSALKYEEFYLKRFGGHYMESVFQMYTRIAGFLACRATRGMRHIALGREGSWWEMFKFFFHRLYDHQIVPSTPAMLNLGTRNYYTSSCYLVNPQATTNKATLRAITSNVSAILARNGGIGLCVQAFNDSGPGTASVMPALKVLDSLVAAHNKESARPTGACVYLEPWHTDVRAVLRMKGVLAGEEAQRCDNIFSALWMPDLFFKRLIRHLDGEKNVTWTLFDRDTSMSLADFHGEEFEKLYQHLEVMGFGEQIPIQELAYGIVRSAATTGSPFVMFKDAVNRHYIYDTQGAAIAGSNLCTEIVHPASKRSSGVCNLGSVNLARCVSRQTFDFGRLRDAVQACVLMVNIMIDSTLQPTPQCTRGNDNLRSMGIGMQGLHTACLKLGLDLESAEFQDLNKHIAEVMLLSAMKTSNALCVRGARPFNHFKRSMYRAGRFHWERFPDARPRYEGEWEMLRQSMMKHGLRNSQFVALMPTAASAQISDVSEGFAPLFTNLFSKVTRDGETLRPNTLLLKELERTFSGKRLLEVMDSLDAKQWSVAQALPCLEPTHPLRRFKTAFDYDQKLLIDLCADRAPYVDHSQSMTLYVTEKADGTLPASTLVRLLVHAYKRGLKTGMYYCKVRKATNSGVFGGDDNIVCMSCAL
The assay can be described thus: Inhibitory activity against Herpes simplex virus (HSV) ribonucleotide reductase (RR). The method in brief: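 Radioligand binding assay for HSV ribonucleotide reductase subunit association, run per a previously published protocol. IC50 taken as the mean of at least four separate determinations, with standard deviation reported.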
In turn, `CCC(CC)NC(=O)N[C@H](C(=O)N1CCC(C(=O)N2CCCC2)[C@H]1C(=O)N[C@@H](CC(=O)O)C(=O)N[C@@H](CC(C)C)C(=O)O)C(C)(C)C` (stereo partly drawn) yielded an IC50 of 108 nM. Then `CCC(CC)NC(=O)NC1CCCN([C@@H](CC(=O)N2CCCC2)C(=O)N[C@@H](CC(=O)O)C(=O)N[C@@H](CC(C)C)C(=O)O)C1=O` (stereo partly drawn), with 240 nM; and `CCC(CC)NC(=O)N[C@H](C(=O)N1CCCC(C(=O)NC)C1C(=O)N[C@@H](CC(=O)O)C(=O)N[C@@H](CC(C)C)C(=O)O)C(C)(C)C` (stereo partly drawn), with 10 nM.

In turn, `CCC(CC)NC(=O)NC1CCN([C@@H](CC(=O)N2CCCC2)C(=O)N[C@@H](CC(=O)O)C(=O)N[C@@H](CC(C)C)C(=O)O)C1=O` (stereo partly drawn) yielded an IC50 of 800 nM. Then `CCC(CC)NC(=O)C[C@H](C(=O)N[C@@H](CC(=O)N1CCCC1)C(=O)N[C@@H](CC(=O)O)C(=O)N[C@@H](CC(C)C)C(=O)O)C(C)(C)C`, with 5 nM; and `CC(=O)N[C@H](C(=O)N[C@H](C(=O)N[C@@H](CC(=O)N1CCCC1)C(=O)N[C@@H](CC(=O)O)C(=O)N[C@@H](CC(C)C)C(=O)O)C(C)C)C(C)C` (Ac-VVD(Pyrrolidide)DL-OH), with 880 nM; and `CC(C)C[C@H](NC(=O)[C@H](CC(=O)O)NC(=O)[C@H](CC(=O)N1CCCC1)NC(=O)[C@@H](NC(=O)[C@@H](NC(=O)CCc1ccccc1)C(C)C)C(C)C)C(=O)O` (Hydrocinnamoyl-VVD(Pyrrolidide)DL-OH), with 24 nM. `CCC(CC)CC(=O)N[C@H](C(=O)N[C@@H](CC(=O)N1CCCC1)C(=O)N[C@@H](CC(=O)O)C(=O)N[C@@H](CC(C)C)C(=O)O)C(C)(C)C` (X2-[Tle]D(Pyrrolidide)DL-OH): the IC50 is 140 nM.

As to `CCC(CC)OC(=O)N[C@H](C(=O)N[C@@H](CC(=O)N1CCCC1)C(=O)N[C@@H](CC(=O)O)C(=O)N[C@@H](CC(C)C)C(=O)O)C(C)(C)C` (X3-[Tle]D(Pyrrolidide)DL-OH), half-maximal inhibition (IC50) was put at 635 nM. Then `CCC(CC)NC(=O)N[C@H](C(=O)N1CCCC(C(=O)N2CCCC2)C1C(=O)N[C@@H](CC(=O)O)C(=O)N[C@@H](CC(C)C)C(=O)O)C(C)(C)C` (stereo in doubt; 16), with 32 nM; and `CCC(CC)NC(=O)N[C@H](C(=O)N1CCCC(C(=O)N2CCCC2)C1C(=O)N[C@@H](CC(=O)O)C(=O)N[C@@H](CC(C)C)C(=O)O)C(C)(C)C` (stereo in doubt; 17), with 3000 nM. Then `CCC(CC)C(=O)N[C@H](C(=O)N[C@@H](CC(=O)N1CCCC1)C(=O)N[C@@H](CC(=O)O)C(=O)N[C@@H](CC(C)C)C(=O)O)C(C)C` ({Butanoyl(2-Et)}-VD(Pyrrolidide)DL-OH), with 860 nM. Then `CCC(CC)NC(=O)N[C@@H](C)C(=O)N[C@@H](CC(=O)N1CCCC1)C(=O)N[C@@H](CC(=O)O)C(=O)N[C@@H](CC(C)C)C(=O)O` ({NH(3-pentyl)-CO}-AD(Pyrrolidide)DL-OH), with 41000 nM; and `CCC(CC)NC(=O)NCC(=O)N[C@@H](CC(=O)N1CCCC1)C(=O)N[C@@H](CC(=O)O)C(=O)N[C@@H](CC(C)C)C(=O)O` ({NH(3-pentyl)-CO}-GD(Pyrrolidide)DL-OH), with 670 nM; and `CCC(CC)NC(=O)N[C@H](C(=O)N[C@@H](CC(=O)N1CCCC1)C(=O)N[C@@H](CC(=O)O)C(=O)N[C@@H](CC(C)C)C(=O)O)C(C)C` ({NH(3-pentyl)-CO}-VD(Pyrrolidide)DL-OH), with 15 nM. `CCC(CC)NC(=O)N[C@H](C(=O)N[C@@H](C)C(=O)N[C@@H](CC(=O)O)C(=O)N[C@@H](CC(C)C)C(=O)O)C(C)(C)C` ({NH(3-pentyl)-CO}-[Tle]ADL-OH): inhibition was half-maximal at 110000 nM (IC50). In turn, `CCC(CC)NC(=O)N[C@H](C(=O)N[C@@H](CC(=O)NC)C(=O)N[C@@H](CC(=O)O)C(=O)N[C@@H](CC(C)C)C(=O)O)C(C)(C)C` ({NH(3-pentyl)-CO}-[Tle]D(NHMe)DL-OH) had an IC50 of 35 nM. Then `CCC(CC)NC(=O)N[C@H](C(=O)N[C@@H](CC(=O)N1CCCC1)C(=O)N[C@@H](CC(=O)O)C(=O)N[C@@H](CC(C)C)C(=O)O)C(C)(C)C` ({NH(3-pentyl)-CO}-[Tle]D(Pyrrolidide)DL-OH), with 3 nM; and `CCC(CC)NC(=O)N[C@H](C(=O)N1CCC[C@H]1C(=O)N[C@@H](CC(=O)O)C(=O)N[C@@H](CC(C)C)C(=O)O)C(C)(C)C` ({NH(3-pentyl)-CO}-[Tle]PDL-OH), with 100000 nM; and `CCC(CC)NC(=O)N[C@H](C(=O)N1CCCC[C@H]1C(=O)N[C@@H](CC(=O)O)C(=O)N[C@@H](CC(C)C)C(=O)O)C(C)(C)C` ({NH(3-pentyl)-CO}-[Tle][Pip]DL-OH), with 750000 nM. To `CNC(=O)N[C@H](C(=O)N[C@@H](CC(=O)N1CCCC1)C(=O)N[C@@H](CC(=O)O)C(=O)N[C@@H](CC(C)C)C(=O)O)C(C)C` ({NHMe-CO}-VD(Pyrrolidide)DL-OH) belongs 42000 nM; to `CC(C)C[C@H](NC(=O)[C@H](CC(=O)O)NC(=O)[C@H](CC(=O)N1CCCC1)NC(=O)[C@@H](NC(=O)NC(C)C)C(C)C)C(=O)O` ({NHiPr-CO}-VD(Pyrrolidide)DL-OH), 435 nM. To `CCCC(CCC)NC(=O)N[C@H](C(=O)N[C@@H](CC(=O)N1CCCC1)C(=O)N[C@@H](CC(=O)O)C(=O)N[C@@H](CC(C)C)C(=O)O)C(C)C` ({X1-CO}-VD(Pyrrolidide)DL-OH) belongs 7 nM.

These data come from ChEMBL document CHEMBL1129325, “Ureido-based peptidomimetic inhibitor of herpes simplex virus ribonucleotide reductase: an investigation of inhibitor bioactive conformation” (J Med Chem, 1996).
